The source of these data is paper PMC4519694 (Nature neuroscience, 2015).

In one experiment the test system is PDE4 (PKA site). In words: PDE4 phosphorylation at the PKA site in striatal slices. The experiment is classed as cell-based, mouse. The procedure, abridged:
(§1)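 Acute mouse striatal slices, drug-treated, analysed by quantitative immunoblot. Phospho-specific signals normalized to the matching total-protein blot; loading normalized to β-actin, GAPDH and/or Coomassie. The PDE4 PKA-site antibody was an affinity-purified polyclonal, phosphorylation state-specific. Mean ± s.e.m.; t-test or ANOVA with Bonferroni post hoc.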

Another experiment deals with NMDA receptor. The experiment is described as follows: NMDA receptor current, whole-cell recording in striatal neurons. The experiment is classed as cell-based, mouse. As to conditions: D-APV 50 µM; NMDA 100 µM; -70 mV.
Experiment [1] concerns the target PDE4B1 phosphorylation by Cdk5 (Homo sapiens, UniProt Q00535). The experiment is described as follows: In vitro Cdk5-dependent phosphorylation of PDE4. The experiment is classed as biochemical, rat.
A further experiment concerns cAMP in striatal slices. The experiment is described as follows: cAMP level in striatal slices. The experiment is classed as cell-based, mouse. (In general: Cyclic AMP is a second messenger, typically raised through Gs and lowered through Gi signalling.)
The subject of the next experiment is PDE4B1 (PKA site). In words: PKA-mediated PDE4 phosphorylation in PC12 cells. The experiment is classed as cell-based. As to conditions: FSK 10 µM, n = 8 reactions, WT vs S145A at 3 min *P = 0.0241, at 15 min ***P < 0.0001.
The next experiment deals with humans. As to conditions: ref [35]–[37]; cited from earlier work.
The test system of the next experiment is animals. The following applies: ref [35]–[37]; cited from earlier work.
In the next experiment the test system is PDE4. The following applies: ref [35]–[37]; cited from earlier work.
A further experiment has as its system CREB (Ser133). In words: Phospho-Ser133 CREB in striatal slices. The following applies: 50 µM roscovitine, n = 3-6. Type of experiment: cell-based, mouse. In outline:
as §1

A further experiment concerns synapsin (Ser9). The experiment is described as follows: Phospho-Ser9 synapsin in striatal slices. The experiment is classed as cell-based, mouse. The following applies: 50 µM roscovitine, n = 3-6. In outline:
as §1

Experiment [2] deals with AMPA receptor subunit GluR1 (Ser845). In words: Phospho-Ser845 GluR1 in striatal slices. Type of experiment: cell-based, mouse. The following applies: 50 µM roscovitine, n = 3-6. In outline:
(§2)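 Acute mouse striatal slices were exposed to test compound and analysed by quantitative immunoblotting. Phospho-specific signals were normalized to the corresponding total-protein blots, and loading to β-actin, GAPDH and/or coomassie staining. Values are mean ± s.e.m.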

The subject of another experiment is DARPP-32 (Thr34). The experiment is described as follows: Phospho-Thr34 DARPP-32 in striatal slices. The experiment is classed as cell-based, mouse. The following applies: 50 µM roscovitine, n = 3-6. The procedure, abridged: as §2
Another experiment deals with PDE. In words: PDE activity in striatal lysates. Type of experiment: biochemical, mouse. The following applies: n = 4 slices.
The subject of a further experiment is mice. The experiment is described as follows: Forced swim test. The following applies: infusion into NAc, two-trial FST, n = 5-7 (Supplementary Fig. 12c). The experiment is classed as in vivo, mouse. The procedure, abridged: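 Bilateral stereotaxic infusion into NAc under isoflurane (AP +1.50 mm from bregma, ML ±1.4 mm, DV −3.90 mm), 1 µl per hemisphere of peptide (115 µM) or PKA inhibitor (45 µM). Testing followed 90 min after peptide or 45 min after inhibitor. Mice aged 10–12 weeks swam in a glass cylinder of 25°C water for 10 min, then 8 min 24 h later. Two researchers, blind to treatment, scored immobility at 2–6 min.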

Peptide text beside a SMILES is read from it.

Chain of PDE4B1 phosphorylation by Cdk5 (Q00535 whole entry): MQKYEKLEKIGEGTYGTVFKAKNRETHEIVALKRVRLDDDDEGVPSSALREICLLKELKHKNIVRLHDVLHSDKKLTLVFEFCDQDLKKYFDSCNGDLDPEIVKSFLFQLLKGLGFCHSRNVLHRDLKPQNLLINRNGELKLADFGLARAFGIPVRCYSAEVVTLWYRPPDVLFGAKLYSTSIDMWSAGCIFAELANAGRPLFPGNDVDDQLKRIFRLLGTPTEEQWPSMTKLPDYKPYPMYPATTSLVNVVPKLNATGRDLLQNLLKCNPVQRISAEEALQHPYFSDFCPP
Chain of PDE4B1 phosphorylation by Cdk5 (Q15078 99-307 partner limits assumed): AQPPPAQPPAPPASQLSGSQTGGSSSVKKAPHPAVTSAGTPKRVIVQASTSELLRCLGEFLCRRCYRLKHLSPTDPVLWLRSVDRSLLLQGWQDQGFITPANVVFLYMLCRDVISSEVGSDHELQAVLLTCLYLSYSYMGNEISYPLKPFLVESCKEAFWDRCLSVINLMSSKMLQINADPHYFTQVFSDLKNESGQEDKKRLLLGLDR

In the case of `CCNC(=O)[C@H]1O[C@@H](n2cnc3c(N)nc(NCCc4ccc(CCC(=O)O)cc4)nc32)[C@H](O)[C@@H]1O` [CGS21680], in the experiment on PDE4 (PKA site) (5 µM, 2 min, Cdk5 cKO striatum, n = 4 slices from 2 mice, WT CGS vs cKO CGS *P = 0.0354), the “PKA-mediated PDE4 phosphorylation in response to CGS21680” value was “Loss of PKA-mediated PDE4 phosphorylation”.
As for `N[C@H](CCCP(=O)(O)O)C(=O)O` [D-APV], the NMDA-evoked current entry with NMDA receptor is given as “blocked”.
`CC[C@H](C)[C@H](NC(=O)[C@H](CCCCN)NC(=O)[C@@H](NC(=O)[C@H](CCC(N)=O)NC(=O)[C@@H](N)CCCNC(=N)N)[C@@H](C)CC)C(=O)N[C@@H](Cc1c[nH]c2ccccc12)C(=O)N[C@@H](Cc1ccccc1)C(=O)N[C@@H](CCC(N)=O)C(=O)N[C@@H](CC(N)=O)C(=O)N[C@@H](CCCNC(=N)N)C(=O)N[C@@H](CCCNC(=N)N)C(=O)N[C@@H](CCSC)C(=O)N[C@@H](CCCCN)C(=O)N[C@@H](Cc1c[nH]c2ccccc12)C(=O)N[C@@H](CCCCN)C(=O)N[C@@H](CCCCN)C(=O)N[C@@H](CCC(=O)O)C(=O)N[C@@H](CO)C(=O)N[C@@H](Cc1ccccc1)C(=O)N[C@@H](CC(C)C)C(=O)N[C@@H](Cc1ccc(O)cc1)C(=O)N[C@@H](CCCNC(=N)N)C(=O)N[C@@H](CO)C(=O)N[C@@H](CC(=O)O)C(=O)N[C@@H](CO)C(=O)N[C@@H](CC(=O)O)C(=O)N[C@@H](Cc1ccc(O)cc1)C(=O)N[C@@H](CC(=O)O)C(=O)N[C@@H](CC(C)C)C(=O)N[C@@H](CO)C(=O)N1CCC[C@H]1C(=O)N[C@@H](CCCCN)C(=O)N[C@@H](C)C(=O)N[C@@H](CCSC)C(=O)O` [PDE4-siP] (H-RQIKIWFQNRRMKWKKESFLYRSDSDYDLSPKAM-OH) came in with a concentration for half-maximal inhibition (IC50) in experiment [1] of 13 µM.
On to `Oc1cc2c(c(Cl)c1O)CCNCC2c1ccccc1` (centres unmarked) [SKF81297], for which, in the experiment on cAMP in striatal slices (SKF81297 (1 µM, 10 min unless stated otherwise), n = 4 slices, **P = 0.0030), the cAMP level result was “increase cAMP to similar levels”.
As for `C=C[C@@]1(C)CC(=O)[C@]2(O)[C@@]3(C)[C@@H](O)CCC(C)(C)[C@@H]3[C@H](O)[C@H](OC(C)=O)[C@@]2(C)O1` [forskolin], the “PDE4 phosphorylation by PKA” value in the experiment on PDE4 (PKA site) (striatal slices (Supplementary Fig. 1e)) is “increased PDE4 phosphorylation by PKA”. In addition, in the experiment with PDE4B1 (PKA site), the “PKA-mediated PDE4 phosphorylation after forskolin, S145A PDE4B1 versus WT” value is on record as “reduced PKA-mediated PDE4 phosphorylation”.
As to `COc1ccc(C2CNC(=O)C2)cc1OC1CCCC1` (centres unmarked) [rolipram, 4-[3-(cyclopenotoxyl)-4-methoxyphenyl]-2-pyrrolidone], the antidepressant activity result in the experiment with humans is “have antidepressant activity in humans”. Also, in the experiment on animals, the “behavioral responses to stressors” value is given as “affect behavioral responses to stressors in animals”. The cAMP result with PDE4 is given as “elevate cAMP”.
In the case of `CC[C@H](CO)Nc1nc(NCc2ccccc2)c2ncn(C(C)C)c2n1` [roscovitine], in the experiment with CREB (Ser133), the “PKA-dependent phosphorylation of CREB (Ser133)” value was “induced PKA-dependent phosphorylation”. In addition, the “PKA-dependent phosphorylation of synapsin (Ser9)” value in the experiment with synapsin (Ser9) is reported as “induced PKA-dependent phosphorylation”. Besides, the “phosphorylation of GluR1 (Ser845)” value in [2] is reported as “increased phosphorylation”. The “phosphorylation of DARPP-32 (Thr34)” value in the experiment on DARPP-32 (Thr34) is on record as “increased phosphorylation”. Besides, the PDE activity result with PDE (roscovitine 10 µM, *P = 0.011) is given as “attenuates PDE activity”; with PDE (roscovitine 50 µM, **P = 0.0037), “attenuates PDE activity”. In the experiment on cAMP in striatal slices (Ros, n = 3 slices, *P = 0.0216), the cAMP level entry is given as “increase cAMP to similar levels”.
On to “RRRRRRR- ESFLYRSDSDYDLSPKAM [poly-arginine tagged PDE4 peptide]”, for which the FST performance result in the experiment on mice was “analogical effect on FST performance”.

A word on the IC50: it is the midpoint of a concentration-inhibition curve.
